High-throughput results as filed in PubChem.
Cneo AK release: causes C. neoformans cell lysis. adenylate kinase release luminescence, 4 h; normalised: neutral wells 0, clomiphene wells 100. lysis activity, % at 15 µM. actives 0.2% (n = 360,000);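 active means mean lysis activity across replicates of at least 80%, whatever share of replicates individually reach that level; inactive means mean lysis activity below 80%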
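Material – Cryptococcus neoformans yeast cells · Quantity – 5 × 10^6 yeast cells/mL · Buffer or medium – YPD medium · Compound – single dose · Timing – 4 h static compound exposure, 37 °C, read 1 h post-reagent · Signal – adenylate kinase release luminescence · Read-out basis – lysis from increased AK signal · Benchmarks – Clomiphene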
FN deposit inh: fibronectin deposition inhibition; AID 743247; AH1F fibroblasts, Alexa488-fibronectin deposition fluorescence, overnight; actives 0.086% (n = 350,000); inhibition, % at 12.6 µM;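 active means mean inhibition across replicates of 30% or more, regardless of how many single replicates reach that level; inconclusive means mean under 30% yet at least half of replicates reach 30%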;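 further: positive control wells lacked labelled fibronectin entirely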
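Assay system: AH1F fibroblasts assembling fluorescent fibronectin matrix; Amount: 10000 AH1F cells per well; Buffer or medium: DMEM, 2% serum; Probe or stimulus: Alexa488-fibronectin, 24 nM final in well; Doses: single compound dose, delivered by pin transfer; Incubation: 1 h adhesion, overnight exposure; Measured by: fluorescence 485/525 nm; Read-out: fibronectin deposition inhibition.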
DENV2 CPE: DENV2-induced cell death inhibition. CPE inhibition, % at 9.99 µM. AID 651640. actives 1.7% (n = 350,000). DENV2-infected cells, cytopathic effect rescue, plate reader; in the data active means CPE inhibition above about 20%, passing the limit was not always enough; inconclusive means no clear call, values can overlap the other calls; tested in BHK-21 cells;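 further: 0% = median of neutral control wells and 100% = median of positive control wells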
F508del corr: correctors of CFTR F508del function in bronchial epithelial cells. CFBE cells, YFP halide quenching; stimulated with forskolin plus potentiator P3; % fluorescence drop versus neutral controls. activity (quench increase), % at 7.58 µM. actives 0.36% (n = 350,000). AID 720511;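 active means mean added fluorescence quench of at least 8% versus neutral control, with both replicates also reaching 8%; inconclusive means only one of the mean or replicate conditions met; inactive means mean below 8% and not both replicates reaching 8%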;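 further: cells transiently co-express mutant CFTR-F508del with the halide-sensitive YFP; corrector assay measuring rescue of mutant channel to the surface after 24 h compound exposure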
XiGFP reactiv: reactivates the inactive X chromosome in mouse fibroblasts. XiGFP mouse fibroblasts, % GFP-positive cells imaging, 3 d; cells co-treated with 5-aza-dC sensitizer; scaled so ellipticine positive control = 100%. activation, % at 7.58 µM. actives 0.055% (n = 360,000);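 active means mean normalized replicate activation at least 10% and every replicate at or above 10%; inconclusive means only one of the two criteria met; inactive means mean below 10% and not all replicates reach 10%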;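 further: 0% = median of on-plate neutral control wells and 100% = ellipticine 6 µM median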
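Material: XiGFP fibroblasts, SV40-immortalized; Buffer or medium: DMEM containing 5-aza-dC; Compound dosing: single point; Times: 3 days compound exposure.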
PGC1a acetyl inh: PGC1a acetylation modulation, inhibitor mode. U2OS PGC1a acetylation, AlphaScreen anti-acetyl-lysine; with virally co-expressed GCN5 acetyltransferase. inhibition, % at 15.6 µM. actives 0.17% (n = 350,000). AID 651687;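 active means every replicate shows inhibition of at least 40%; inconclusive means mean inhibition at least 40% but some replicate below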;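 further: 0% = neutral control wells and 100% = positive control wells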
* hit, by the source's call; u = inconclusive; x = no result given. Most compounds without a hit are left out; they make up all but 1.9% or so of the library.

SMILES	Cneo AK release	FN deposit inh	DENV2 CPE	F508del corr	XiGFP reactiv	PGC1a acetyl inh
CC(=O)N1[C@@H](CO)[C@H](c2ccc(-c3ccccc3)cc2)[C@@H]1CNC(=O)C1CC1	95.1*	-7.7	-6.1	2.9	-0.1	5.5
NC(=O)N=Nc1c2[nH]c3ccccc3nc-2c2ccccc12	9.5	18.4	11.0	22.0*	-0.1	6.8
O=c1c2ccccc2sn1-c1nccs1	x	37.9*	-6.9	-10.3	0.0	-6.1
CC(C)NC(=O)N(C)C[C@@H]1Oc2ncc(C#Cc3ccc(F)cc3)cc2C(=O)N([C@H](C)CO)C[C@H]1C	-0.4	9.8	-9.2	-0.4	-0.7	0.4
CCN1[C@@H]2Cn3c(ccc(-c4ccc(OC)cc4)c3=O)[C@H]1[C@@H](C(=O)NCC1CC1)[C@@H]2CO	0.2	x	-12.5	3.4	0.1	-5.6
C[C@H](CO)N1C[C@H](C)[C@H](CN(C)C(=O)c2cccc(F)c2)Oc2cc(-c3cccnc3)ccc2S1(=O)=O	2.1	3.4	-8.0	-1.2	-1.2	-6.9
Cc1cc(C(F)(F)F)n(-c2nc(C(=O)NNS(=O)(=O)c3ccccc3[N+](=O)[O-])cs2)n1	x	-4.0	x	-1.0	0.0	110.1*
CCCNC(=O)N1CCC2(CC1)CN(Cc1ccc(F)cc1)[C@@H](CO)c1[nH]c3cc(OC)ccc3c12	x	x	10.1	1.3	0.2	6.1
